Measured values as given in ChEMBL document CHEMBL2331214, “Structure-Based Design and Synthesis of an HIV-1 Entry Inhibitor Exploiting X-Ray and Thermodynamic Characterization” (ACS Med Chem Lett, 2013).

Experiments:
[1] = Binding affinity to HIV1 full length gp120 by isothermal titration calorimetric assay; set-up: species or system Human immunodeficiency virus 1
Method in brief: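 ITC titration of full-length monomeric gp120 with ligand at 25 °C.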

[2] = Inhibition of AMLV gp120 binding to human CD4 expressed in canine CF2Th cells coexpressing CCR5 after 2 to 4 hrs by luciferase reporter gene assay; assay type: cell-based, Amphotropic murine leukemia virus
[3] = tested on: Human immunodeficiency virus 1; experiment: Activation of HIV1 isolate YU2 infectivity in CD4 negative dog CF2Th cells expressing CCR5 by luciferase reporter gene assay relative to TS-2-224; assay type: organism-based; conditions: human immunodeficiency virus 1, cf2th
[4] = Inhibition of HIV1 isolate YU2 gp120 binding to human CD4 expressed in dog CF2Th cells coexpressing CCR5 after 2 to 4 hrs by luciferase reporter gene assay; assay type: cell-based, Human immunodeficiency virus type 1 (isolate YU2)
Method in brief: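 HIV-1 YU2 infection of Cf2Th cells expressing CD4 and CCR5; the IC50 is for inhibition of viral entry.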

[5] = tested on: Human immunodeficiency virus 1; experiment: Activation of HIV1 isolate YU2 infectivity in CD4 negative dog CF2Th cells expressing CCR5 by luciferase reporter gene assay relative to NBD556; assay type: organism-based; conditions: human immunodeficiency virus 1, cf2th
Method in brief: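 HIV-1 YU2 infection of CD4-negative Cf2Th-CCR5 cells; relative activation of viral infectivity is normalized to the reference CD4-mimetic agonist.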

[6] = tested on: Human immunodeficiency virus 1; experiment: Antiviral activity against 0.01 to 0.1 MOI HIV1 Env-pseudovirus Clade C infected in human TZM-bl cells after 30 mins by luciferase assay; assay type: functional, organism-based; conditions: Human immunodeficiency virus 1, Clade C, 0.5 h
Method in brief: (§1)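 Neutralization breadth is tested against a panel of 42 diverse Tier 2 clade B and C Env-pseudoviruses. IC50 values are summarized as geometric mean titers for the sensitive strains.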

[7] = tested on: Human immunodeficiency virus 1; experiment: Antiviral activity against 0.01 to 0.1 MOI HIV1 Env-pseudovirus Clade B infected in human TZM-bl cells after 30 mins by luciferase assay; assay type: functional, organism-based; conditions: Human immunodeficiency virus 1, Clade B, 0.5 h; method in brief: as §1

| SMILES | Kd [1] | IC50 [2] | fold change (FC) [3] | IC50 [4] | fold change (FC) [5] | IC50 [6] | IC50 [7] |
| --- | --- | --- | --- | --- | --- | --- | --- |
| N=C(N)N[C@H]1Cc2ccccc2[C@@H]1NC(=O)C(=O)Nc1ccc(Cl)c(F)c1.O=CO | 0.25 µM | > 100 µM | 0.1 | 22.9 µM | – | – | – |
| N=C(N)N[C@@H]1Cc2ccccc2[C@H]1NC(=O)C(=O)Nc1ccc(Cl)c(F)c1.O=CO | 0.3 µM | > 100 µM | 0 | 21.3 µM | – | – | – |
| N=C(N)NCC[C@@H]1Cc2ccccc2[C@H]1NC(=O)C(=O)Nc1ccc(Cl)c(F)c1.O=CO | 2 µM | > 100 µM | – | 68.5 µM | 0 | – | – |
| N=C(N)NC[C@@H]1Cc2ccccc2[C@H]1NC(=O)C(=O)Nc1ccc(Cl)c(F)c1.O=CO | 6.2 µM | > 100 µM | – | 37.9 µM | 0.11 | – | – |
| N=C(N)NCC[C@H]1Cc2ccccc2[C@@H]1NC(=O)C(=O)Nc1ccc(Cl)c(F)c1.O=CO | 0.34 µM | > 100 µM | – | 28.2 µM | 0.17 | – | – |
| N=C(N)NC[C@H]1Cc2ccccc2[C@@H]1NC(=O)C(=O)Nc1ccc(Cl)c(F)c1.O=CO | 0.11 µM | > 100 µM | – | 2.3 µM | 0 | 14 µM | 1.7 µM |
| N=C(N)NCC1Cc2ccccc2C1NC(=O)C(=O)Nc1ccc(Cl)c(F)c1 (racemic) | – | – | – | 10.3 µM | – | – | – |
